MC4R antag cAMP – MC4R antagonists of cAMP signaling, primary screen, cell-based, TR-FRET, antagonist arm of biased-ligand search; inhibition, % at 6.5 µM; MC4R-expressing cells, MTII-stimulated cAMP, LANCE TR-FRET; Melanocortin receptor 4 (Homo sapiens), P32245; hit rate 0.48% among 360,000;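 active = inhibition above its plate's cutoff, the mean of tested wells on that plate plus 3 SD, cut at about 29% in these data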;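 note: 0% = Melanotan II alone and 100% = Melanotan II plus saturating MCL0020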
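material = U2OS cells stably expressing human melanocortin 4 receptor (MC4R) | also added = Melanotan II challenge | dosing = single nominal compound dose of 6.5 µM | detection = TR-FRET with Eu-cAMP and labeled anti-cAMP, 671 nm | replication = singlicate | timing = compound 30 min, challenge 1 h, detection 1 h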
MC4R barr agon – MC4R agonists recruiting beta-arrestin, primary screen, cell-based, luminescence, agonist arm of biased-ligand search; U2OS MC4R beta-arrestin complementation; percent of melanotan II response, DMSO zero; activation, % at 8.9 µM; hit rate 0.98% among 360,000;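 active = activation above a per-plate cutoff, the mean activation of sample wells on that plate plus 3 SD, cut at about 8% in these data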
NTR1 agonist – agonists of human NTR1, primary screen, imaging, U2OS cells, beta-arrestin-GFP, high content; Neurotensin receptor type 1 (Homo sapiens), P30989; NTR1-U2OS beta-arrestin-GFP spot imaging, agonist mode; activation, % at 20 µM; hit rate 0.17% among 330,000; AID 493036, 2011;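 active = activation at or above 40% of the spot to cytoplasm intensity ratio, with at least 20 cells analyzed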;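 note: 0% = DMSO without peptide and 100% = 100 nM NTR1 peptide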
AI-2 QS modul – Vibrio harveyi AI-2 quorum sensing modulators, primary screen, JMH597 strain, luminescence/OD600 ratio. Vibrio harveyi JMH597 AI-2 luminescence/OD600 ratio, 9 h; stronger effect = lower value; strain lacks LuxN and CqsS sensors; 0 = neutral-control median. activity change, % at 7.5 µM. hit rate 0.4% among 300,000; in the data active = activity change below about -75%, passing the limit was not always enough;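 note: luminescence divided by OD600 gain over 9 h not by final OD600 alone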
MC4R barr conf – MC4R beta-arrestin agonists, retest, confirmation, cell-based, luminescence, U2OS; hit rate 31% among 2,400; activation, % at 8.9 µM; shares compounds with MC4R barr agon; U2OS MC4R beta-arrestin recruitment; scaled DMSO 0%, Melanotan II 100%;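 active = mean activation across replicates above the hit cutoff set in the earlier primary screen, cut at about 8% in these data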
MOR DOR agonist – agonists of MOR-DOR heterodimerization, counter-screen for MC4R biased agonist project, cell-based, luminescence | AID 602194, 2012 | activation, % at 9.2 µM | shares compounds with MC4R barr agon | U2OS PathHunter beta-arrestin, beta-gal luminescence; percent of deltorphin B response, DMSO zero | hit rate 5.8% among 2,400;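 active = mean activation across replicates exceeds the hit threshold derived in the earlier primary screen, cut at about 18% in these data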;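 note: 100% = deltorphin B at 0.9 µM final and 0% = DMSO alone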
Target sequence (P35372 whole entry, looked up): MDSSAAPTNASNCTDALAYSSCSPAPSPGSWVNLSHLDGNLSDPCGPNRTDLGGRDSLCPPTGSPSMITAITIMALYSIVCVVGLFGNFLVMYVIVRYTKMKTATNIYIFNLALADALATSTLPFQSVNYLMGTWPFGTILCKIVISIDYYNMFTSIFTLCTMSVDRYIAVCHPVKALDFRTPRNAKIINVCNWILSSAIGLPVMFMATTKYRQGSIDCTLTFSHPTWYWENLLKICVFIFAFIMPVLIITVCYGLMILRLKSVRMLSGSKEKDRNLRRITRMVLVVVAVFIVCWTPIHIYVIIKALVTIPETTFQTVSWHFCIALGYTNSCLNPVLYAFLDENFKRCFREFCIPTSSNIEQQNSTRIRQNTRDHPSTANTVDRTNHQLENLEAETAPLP
Target sequence (P41143 whole entry, looked up): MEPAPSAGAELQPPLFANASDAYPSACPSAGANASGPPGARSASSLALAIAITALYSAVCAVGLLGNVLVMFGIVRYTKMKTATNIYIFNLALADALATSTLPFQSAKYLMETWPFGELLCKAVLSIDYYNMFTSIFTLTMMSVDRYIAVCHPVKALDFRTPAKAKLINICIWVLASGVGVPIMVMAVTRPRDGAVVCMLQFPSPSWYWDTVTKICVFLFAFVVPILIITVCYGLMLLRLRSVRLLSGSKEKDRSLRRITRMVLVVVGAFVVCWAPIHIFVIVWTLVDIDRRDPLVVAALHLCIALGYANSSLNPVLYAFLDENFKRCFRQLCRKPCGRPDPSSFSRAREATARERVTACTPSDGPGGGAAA
Starred values were filed as active, the others as inactive; . = no result shown. This is a sample that favours compounds with a hit; in the whole collection about 1.8% have one here.

SMILES | MC4R antag cAMP | MC4R barr agon | NTR1 agonist | AI-2 QS modul | MC4R barr conf | MOR DOR agonist
Cc1c(NC(=O)COC(=O)c2cc(-c3ccc(-c4ccccc4)cc3)nc3ccccc23)c(=O)n(-c2ccccc2)n1C | 4 | 18* | . | 9 | 1 | 3
CC(=O)Nc1cc(-c2ccccc2N(C)C)cn2c(-c3ccccc3)cnc12 | 6 | 18* | . | . | 32* | 3
CCOC(=O)c1c(C)n(-c2ccc(C)cc2)c2ccc(OCC(O)CNCC3CCCO3)cc12 (stereo not given) | 5 | 13* | 18 | 8 | 17* | 10
O=C(NNC(=O)c1ccccc1O)c1ccc(Cl)c(S(=O)(=O)N2CCc3ccccc32)c1 | 16 | -5 | 2 | 31 | . | .
Cc1nn(C)c2nc(-c3cccs3)cc(C(F)(F)F)c12 | 1 | 1 | 1 | 16 | . | .
Cc1ccccc1CNCCCSc1ncccn1 | 8 | 2 | 1 | 11 | . | .
Cc1cc(O)c(C(=O)Nc2cccc(Cl)c2)c(=O)n1C | 3 | -1 | 1 | 18 | . | .

Screens: PubChem, several laboratories
